{"data": "Results of several laboratories", "HDAC7": "Histone deacetylase 7 (HDAC7, Homo sapiens, UniProt Q8WUI4)", "ADRB2": "Beta-2 adrenergic receptor (ADRB2, Homo sapiens, UniProt P07550)", "MMP2": "72 kDa type IV collagenase (MMP2, Homo sapiens, UniProt P08253)", "CNR2": "Cannabinoid receptor 2 (CNR2, Homo sapiens, UniProt P34972)", "Akr1b1": "Aldo-keto reductase family 1 member B1 (Akr1b1, Rattus norvegicus, UniProt P07943)", "note": "Each line is one published result; the experiments were not run side by side."}
{"target": "Coagulation factor X (F10, Homo sapiens, UniProt P00742)", "test": "enzyme activity, inhibitor", "IC50 [nM]": 1700, "SMILES": "CC[C@@H](C(=O)Nc1ccc(C(N)=O)c(F)c1)n1cc(OC)c(-c2cc(Cl)ccc2-n2cc(C(F)(F)F)nn2)cc1=O"}
{"target": "HDAC7", "test": "enzyme activity, inhibitor, fluorescence", "IC50 [nM]": 130, "SMILES": "CCCN(CCCCOCCOCCOCCOCC(=O)N[C@H](C(=O)N1C[C@H](O)C[C@H]1C(=O)NCc1ccc(-c2scnc2C)cc1)C(C)(C)C)C[C@@H](C)NC(=O)c1ccc(-c2noc(C(F)(F)F)n2)cc1"}
{"target": "ADRB2", "test": "ligand displacement, radioligand", "IC50 [nM]": "> 30000", "SMILES": "CCOCc1nc(O)c(-c2nnc(Cc3ccc(Cl)cn3)o2)c(O)c1-c1c(OC)cccc1OC"}
{"target": "MMP2", "test": "enzyme activity, inhibitor", "IC50 [nM]": "> 20000", "SMILES": "Cc1noc(-c2cc3cc(-c4nc(C(=O)NCc5ccccc5)[nH]c4C)ccc3[nH]2)n1"}
{"target": "Short transient receptor potential channel 6 (Trpc6, Mus musculus, UniProt Q61143)", "test": "calcium signal, fluorescence", "IC50 [nM]": 61100, "SMILES": "COc1ccc2nc(N(CCN(C)C)C(=O)c3ccc(Cl)s3)sc2c1"}
{"target": "Serine/threonine-protein kinase haspin (HASPIN, Homo sapiens, UniProt Q8TF76)", "test": "enzyme activity, inhibitor, TR-FRET", "IC50 [nM]": 100, "SMILES": "COc1ccc2c3ccnc(C(F)(F)F)c3n(CCCCN)c2c1"}
{"target": "MMP2", "test": "enzyme activity, inhibitor", "IC50 [nM]": "> 20000", "SMILES": "CCNC(=O)c1nc(-c2ccc3[nH]c(-c4nc(C)no4)cc3c2)c(C)[nH]1"}
{"target": "P2Y purinoceptor 6 (P2RY6, Homo sapiens, UniProt Q15077)", "test": "calcium signal, antagonist", "IC50 [nM]": "~1000", "SMILES": "CC(C)(C)OC(=O)NCC#Cc1ccc2c(c1)C=C([N+](=O)[O-])C(C(F)(F)F)O2 (stereo not shown)"}
{"target": "ADRB2", "test": "ligand displacement, radioligand", "setting": "cell membranes", "IC50 [nM]": 84700, "SMILES": "NCC1OC(c2ccccc2)Cc2c1ccc(O)c2O (stereo not shown)"}
{"target": "CNR2", "test": "GTPγS binding, antagonist", "setting": "cell membranes", "IC50 [nM]": 425, "SMILES": "Cc1c(C(=O)N[C@H]2CCC[C@H](O)C2)nc(-c2ccc(Cl)cc2Cl)n1-c1ccc(OS(=O)(=O)CCC(F)(F)F)cc1 (relative stereo)"}
{"target": "MMP2", "test": "enzyme activity, inhibitor", "IC50 [nM]": "> 24000", "SMILES": "Cc1noc(-c2cc3cc(-c4nc(C(=O)NCc5ccc(=O)[nH]c5)[nH]c4C)ccc3[nH]2)n1"}
{"target": "Cytochrome P450 1B1 (CYP1B1, Homo sapiens, UniProt Q16678)", "test": "enzyme activity, inhibitor, fluorescence", "setting": "15 min, pH 7.4", "IC50 [nM]": 480, "SMILES": "COc1cc(O)c(CC=C(C)C)c2c1C(=O)CC(c1ccc(O)cc1)O2 (stereo not shown)"}
{"target": "HDAC7", "test": "enzyme activity, inhibitor", "IC50 [nM]": "> 33300", "SMILES": "Nc1ccc(-c2ccncc2)cc1NC(=O)N1CCCC1"}
{"target": "CNR2", "test": "GTPγS binding, antagonist", "setting": "cell membranes", "IC50 [nM]": 288, "SMILES": "Cc1c(C(=O)NN2CCCCC2)nc(-c2ccc(Cl)cc2Cl)n1-c1ccc(OS(=O)(=O)CCC(F)(F)F)cc1"}
{"target": "Akr1b1", "test": "enzyme activity, inhibitor, absorbance", "setting": "pH 6.2", "IC50 [nM]": 830, "SMILES": "COc1ccc2nc(/N=C3/NC(=O)C(=Cc4ccc(O)c(OC)c4)S3)sc2c1"}
{"target": "Epithelial discoidin domain-containing receptor 1 (DDR1, Homo sapiens, UniProt Q08345)", "test": "enzyme activity, inhibitor", "IC50 [nM]": 53.8, "SMILES": "Cc1cnc(-c2ccc(-c3ccc(NC(=O)Nc4c(F)cc(F)cc4F)cc3F)c3c2C(=O)NC3)[nH]1"}
{"target": "Histone-lysine N-methyltransferase SETD7 (SETD7, Homo sapiens, UniProt Q8WTS6)", "test": "enzyme activity, inhibitor", "IC50 [nM]": "> 333000", "SMILES": "C=CC(C)(C)c1cc(/C=C/C(=O)c2ccc(O)cc2)c(OC)cc1O"}
{"target": "ADRB2", "test": "ligand displacement, radioligand", "setting": "cell membranes", "IC50 [nM]": 63100, "SMILES": "N=C(N)NCCCC(NC(=O)C(c1ccccc1)c1ccccc1)C(=O)NCc1ccc(O)cc1 (stereo not shown)"}
{"target": "Akr1b1", "test": "enzyme activity, inhibitor, absorbance", "setting": "pH 6.2", "IC50 [nM]": 10500, "SMILES": "COc1ccc2nc(/N=C3/NC(=O)C(=Cc4cc(OC)c(O)c(OC)c4)S3)sc2c1"}
